From ChEMBL document CHEMBL1759935, “Pharmacokinetic optimisation of novel indole-2-carboxamide cannabinoid CB1 antagonists” (Bioorg Med Chem Lett, 2011) come the findings set out here.

Usually microsomal CLint stands for a measure of how fast metabolising enzymes remove a compound, apart from limits set by blood flow. For orientation: IC50 means the midpoint of a concentration-inhibition curve. A high value points to a need for much substance. In general, Ki refers to the equilibrium dissociation constant of an inhibitor or competing ligand from its target.

Molecules are shown by their SMILES. Where only a bound is given, the exact number is not on record here.

Series [1] is described as follows: Intrinsic clearance in human liver microsomes in presence of NADPH. The format is ADME, Microsome. A digest of the protocol: (§1)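 Pooled human microsomes (gut or liver) at 0.5 mg protein/mL with 1 mM NADPH, pH 7.4 (P450 pathway). Compound loss followed by LC–MS/MS in duplicate time-course incubations; intrinsic clearance given per mg protein.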
(Liver microsomes are a subcellular fraction often used to study metabolism.)

Series [2] is described as follows: Intrinsic clearance in human liver microsomes in presence of UGT. The format is ADME, Microsome. A digest of the protocol:
(§2)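 UGT pathway: human gut or liver microsomes at 0.5 mg protein/mL with 2 mM UDPGA, alamethicin and 1 mM MgCl2, pH 7.1. Compound depletion measured by LC–MS/MS in duplicate time-course incubations; intrinsic clearance expressed per mg protein.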

Series [3] can be described thus: Intrinsic clearance in human gut microsomes in presence of UGT. The format is ADME, Microsome. An outline of the steps:
as §2

In series [4] the target is T1, Cannabinoid receptor 1 (Homo sapiens, UniProt P21554). The experiment in a line: Antagonist activity against human CB1 receptor. The format is functional.
T1 sequence (P21554 whole entry): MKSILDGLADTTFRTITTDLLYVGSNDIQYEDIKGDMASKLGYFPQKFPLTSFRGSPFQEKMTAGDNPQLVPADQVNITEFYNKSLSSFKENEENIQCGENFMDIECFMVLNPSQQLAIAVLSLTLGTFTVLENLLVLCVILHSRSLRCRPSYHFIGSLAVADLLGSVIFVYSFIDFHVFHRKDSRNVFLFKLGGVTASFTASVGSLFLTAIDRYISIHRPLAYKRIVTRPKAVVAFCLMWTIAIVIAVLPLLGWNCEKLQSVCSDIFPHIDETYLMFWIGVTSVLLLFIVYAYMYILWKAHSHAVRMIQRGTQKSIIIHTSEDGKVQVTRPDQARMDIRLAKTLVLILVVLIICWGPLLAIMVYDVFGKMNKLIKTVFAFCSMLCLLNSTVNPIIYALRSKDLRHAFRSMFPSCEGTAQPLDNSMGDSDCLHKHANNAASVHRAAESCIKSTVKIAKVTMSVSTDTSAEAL
A short description of series [5]: Intrinsic clearance in human gut microsomes in presence of NADPH. The format is ADME, Microsome. An outline of the steps: as §1
The target of series [6] is T1, Cannabinoid receptor 1. Put plainly: biochemical. The format is cell-based, CHO.
Series [7] relates to Mus musculus. Put plainly: Inhibition of WIN55212-2-induced hypothermia in po dosed mouse assessed as change in rectal temperature administered 15 mins before WIN55212-2 challenge measured after 75 mins. The format is functional. The note with it: read-out: ID50 (the source's name). An outline of the steps:
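Antagonist or vehicle (5% mulgofen in saline, 10 mL/kg) given orally 75 min before rectal temperature reading. WIN 55,212-2 mesylate (10 mL/kg) given sc 60 min before the reading, at its time of maximal hypothermia. Metal probe with vaseline inserted about 1.5 cm; highest temperature stable for 10 s recorded. ID50 reported with confidence interval.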

Series [8] deals with Cannabinoid receptor 2 (Homo sapiens, UniProt P34972). The experiment in a line: Displacement of [3H]CP55940 from human recombinant CB2 receptor expressed in Sf9 cells. An outline of the steps:
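Competition binding against [3H]CP55,940 on membranes from Sf9 cells expressing recombinant human CB2 receptor; run at least in duplicate.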

Cannabinoid receptor 2, sequence (P34972 whole entry): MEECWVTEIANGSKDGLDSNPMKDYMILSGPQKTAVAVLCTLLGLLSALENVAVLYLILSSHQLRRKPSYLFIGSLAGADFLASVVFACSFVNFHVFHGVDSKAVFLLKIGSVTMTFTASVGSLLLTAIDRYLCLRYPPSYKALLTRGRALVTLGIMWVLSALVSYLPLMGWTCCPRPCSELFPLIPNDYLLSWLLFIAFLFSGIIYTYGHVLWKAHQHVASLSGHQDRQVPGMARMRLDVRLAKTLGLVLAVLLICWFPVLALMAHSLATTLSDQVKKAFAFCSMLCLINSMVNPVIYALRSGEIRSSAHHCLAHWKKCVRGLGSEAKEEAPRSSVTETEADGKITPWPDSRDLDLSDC

`Cc1ccc(F)cc1Cn1c(C(=O)NCC2(CO)CCC2)cc2cc(C#N)ccc21`: the intrinsic clearance (microsomal CLint) in series [1] is 190 µL/min/mg; in series [2], 49 µL/min/mg; in series [3], 175 µL/min/mg; in series [5], < 6 µL/min/mg. Further, it took 4.9 nM to reach half-maximal inhibition in series [4] (IC50).

Turning to `CC(O)C1(CNC(=O)c2cc3cc(C#N)ccc3n2Cc2cccc(OC(F)(F)F)c2)CCCC1` (centres undefined), the intrinsic metabolic clearance (microsomal CLint) in series [1] is 505 µL/min/mg; in series [2] it was 9 µL/min/mg; in series [3], < 6 µL/min/mg; in series [5] it was 99 µL/min/mg. Moreover, in series [4], the 50% inhibitory concentration (IC50) is 5.13 nM.

Regarding `COc1ccc(C(F)(F)F)cc1Cn1c(C(=O)NCC(C)(C)O)cc2cc(C#N)ccc21`, the microsomal CLint in series [1] is 7 µL/min/mg; in series [2], < 6 µL/min/mg; in series [3], < 6 µL/min/mg; in series [5] it was < 6 µL/min/mg. In series [4], this compound gave an IC50 of 11.5 nM. The compound further showed a Ki in series [6] of 7.59 nM. The ED50 in series [7] is > 10 µmol/kg.

Consider `COc1ccc(Br)cc1Cn1c(C(=O)NCCCO)cc2cc(C#N)ccc21`, for which the microsomal CLint is 41 µL/min/mg in series [1], < 6 µL/min/mg in series [2], < 6 µL/min/mg in series [3] and < 6 µL/min/mg in series [5]. In addition, inhibition in series [4] was half-maximal at 9.33 nM (IC50).

For the compound `N#Cc1ccc2c(c1)cc(C(=O)NCCC(O)C(F)(F)F)n2Cc1cccc(OC(F)(F)F)c1` (centres undefined), the intrinsic metabolic clearance (microsomal CLint) in series [1] was 59 µL/min/mg; in series [2] it was 31 µL/min/mg; in series [3], < 6 µL/min/mg; in series [5] it was 26 µL/min/mg. Half-maximal inhibition in series [4] (IC50) required 8.13 nM.

Turning to `COc1ccc(C(C)(C)C)cc1Cn1c(C(=O)NCC2(CO)CC2)cc2cc(C#N)ccc21`, the microsomal CLint in series [1] is 188 µL/min/mg; in series [2], < 6 µL/min/mg; in series [3], 26 µL/min/mg; in series [5], < 6 µL/min/mg. In addition, the IC50 in series [4] is 1.48 nM.

On to `Cc1ccc(C)c(Cn2c(C(=O)NCC(C)(C)CO)cc3cc(C#N)ccc32)c1`, for which the microsomal CLint in series [1] was 257 µL/min/mg; in series [2] it was 29 µL/min/mg; in series [3], 124 µL/min/mg; in series [5], < 6 µL/min/mg. This compound showed a half-inhibitory concentration (IC50) in series [4] of 0.631 nM.

Regarding `Cc1c(C(=O)NN2CCCCC2)nn(-c2ccc(Cl)cc2Cl)c1-c1ccc(Cl)cc1` [RIMONABANT], the microsomal CLint in series [1] was 69 µL/min/mg; in series [2], < 6 µL/min/mg; in series [3], < 6 µL/min/mg; in series [5], < 6 µL/min/mg. Also, the ED50 in series [7] turned out to be 1.29 µmol/kg.

In the case of `CCOc1ccc(OC(F)(F)F)cc1Cn1c(C(=O)NCC(C)(C)CO)cc2cc(C#N)ccc21`, the microsomal CLint was 103 µL/min/mg in series [1], 20 µL/min/mg in series [2], 103 µL/min/mg in series [3] and < 6 µL/min/mg in series [5]. In addition, half-maximal inhibition in series [4] (IC50) was put at 8.32 nM.

For `COc1ccc(OC(F)(F)F)cc1Cn1c(C(=O)NCC(C)(C)O)cc2cc(C#N)ccc21`, the microsomal CLint in series [1] is < 6 µL/min/mg; in series [2] it was < 6 µL/min/mg; in series [3] it was 8 µL/min/mg; in series [5], < 6 µL/min/mg. Inhibition in series [4] was half-maximal at 22.4 nM (IC50). Also, the Ki in series [6] was 5.5 nM. In addition, the ED50 in series [7] was > 10 µmol/kg.

For `CC(C)(O)CCNC(=O)c1cc2cc(C#N)ccc2n1Cc1cccc(OC(F)(F)F)c1`, the microsomal CLint in series [1] was 9 µL/min/mg; in series [2], < 6 µL/min/mg; in series [3], 9 µL/min/mg; in series [5], < 6 µL/min/mg. This compound also showed an IC50 in series [4] of 13.5 nM. For the same compound, in series [6], affinity was put at a Ki of 5.01 nM. Also, the ED50 in series [7] is 9.67 µmol/kg.

With `COc1ccc(Br)cc1Cn1c(C(=O)NCC(C)(C)CO)cc2cc(C#N)ccc21`, the microsomal CLint in series [1] is 104 µL/min/mg; in series [2] it was 23 µL/min/mg; in series [3], 94 µL/min/mg; in series [5], < 6 µL/min/mg. In series [4], this compound gave an IC50 of 0.776 nM.

As for `COc1ccc(OC(F)(F)F)cc1Cn1c(C(=O)NCC2(CO)CC2)cc2cc(C#N)ccc21`, the microsomal CLint is 139 µL/min/mg in series [1], 18 µL/min/mg in series [2], 51 µL/min/mg in series [3] and < 6 µL/min/mg in series [5]. This compound had an IC50 in series [4] of 5.13 nM.

As to `COc1ccc(Cl)cc1Cn1c(C(=O)NCC(C)(C)CO)cc2cc(C#N)ccc21`, the intrinsic metabolic clearance (microsomal CLint) was 83 µL/min/mg in series [1], 10 µL/min/mg in series [2], 63 µL/min/mg in series [3] and < 6 µL/min/mg in series [5]. This compound had a half-inhibitory concentration (IC50) in series [4] of 2 nM.

With `N#Cc1ccc2c(c1)cc(C(=O)NCCC(O)(C(F)(F)F)C(F)(F)F)n2Cc1cccc(OC(F)(F)F)c1`, the microsomal CLint in series [1] is 20 µL/min/mg; in series [2], 24 µL/min/mg; in series [3], < 6 µL/min/mg; in series [5], < 6 µL/min/mg. The compound further had an IC50 in series [4] of 6.03 nM.

Consider `COc1ccc(C)cc1Cn1c(C(=O)NCC(C)(C)CO)cc2cc(C#N)ccc21`, for which the intrinsic metabolic clearance (microsomal CLint) in series [1] was 191 µL/min/mg; in series [2], 23 µL/min/mg; in series [3], 64 µL/min/mg; in series [5] it was < 6 µL/min/mg. In addition, the IC50 in series [4] is 0.759 nM.

Regarding `Cc1ccc(Cl)cc1Cn1c(C(=O)NCC(C)(C)CO)cc2cc(C#N)ccc21`, the intrinsic clearance (microsomal CLint) in series [1] was 119 µL/min/mg; in series [2], 23 µL/min/mg; in series [3], 124 µL/min/mg; in series [5], < 6 µL/min/mg. In series [4], the IC50 is 0.575 nM.

For `COc1ccc(C(F)(F)F)cc1Cn1c(C(=O)NCC2(CO)CC2)cc2cc(C#N)ccc21`, the microsomal CLint was 155 µL/min/mg in series [1], 7 µL/min/mg in series [2], 49 µL/min/mg in series [3] and < 6 µL/min/mg in series [5]. Further, half-maximal inhibition in series [4] (IC50) required 1.32 nM.

Consider `Cc1ccc(C(F)(F)F)cc1Cn1c(C(=O)NCC(C)(C)CO)cc2cc(C#N)ccc21`, for which the intrinsic metabolic clearance (microsomal CLint) in series [1] is 180 µL/min/mg; in series [2], 16 µL/min/mg; in series [3], 102 µL/min/mg; in series [5], < 6 µL/min/mg. Half-maximal inhibition in series [4] (IC50) was put at 0.513 nM.

As to `COc1ccc(C(F)(F)F)cc1Cn1c(C(=O)NCCC2(O)CCC2)cc2cc(C#N)ccc21`, the microsomal CLint is 88 µL/min/mg in series [1], < 6 µL/min/mg in series [2], < 6 µL/min/mg in series [3] and < 6 µL/min/mg in series [5]. This compound showed an IC50 in series [4] of 1.48 nM.

On to `COc1ccc(Cl)cc1Cn1c(C(=O)NCC2(CO)CCC2)cc2cc(C#N)ccc21`, for which the microsomal CLint in series [1] was 196 µL/min/mg; in series [2], 34 µL/min/mg; in series [3], 179 µL/min/mg; in series [5] it was < 6 µL/min/mg. For the same compound, in series [4], 2.57 nM corresponded to half-maximal inhibition (IC50).

With `CCCOc1cccc(Cn2c(C(=O)NCC(C)(C)CO)cc3cc(C#N)ccc32)c1`, the microsomal CLint in series [1] worked out at 156 µL/min/mg; in series [2] it was 10 µL/min/mg; in series [3] it was 45 µL/min/mg; in series [5], 13 µL/min/mg. In addition, the IC50 in series [4] was 1.55 nM.

For `CC(C)(CO)CNC(=O)c1cc2cc(C#N)ccc2n1Cc1cc(Cl)cc(Cl)c1`, the microsomal CLint in series [1] was 103 µL/min/mg; in series [2], 22 µL/min/mg; in series [3], 98 µL/min/mg; in series [5], < 6 µL/min/mg. In series [4], the IC50 was 5.37 nM.

Turning to `CC(O)CCNC(=O)c1cc2cc(C#N)ccc2n1Cc1cccc(OC(F)(F)F)c1` (centres undefined), the microsomal CLint in series [1] is 113 µL/min/mg; in series [2] it was < 6 µL/min/mg; in series [3] it was < 6 µL/min/mg; in series [5] it was < 6 µL/min/mg. In addition, in series [4], the IC50 was 8.91 nM.

For `N#Cc1ccc2c(c1)cc(C(=O)NCCC1(O)CCC1)n2Cc1cccc(OC(F)(F)F)c1`, the intrinsic metabolic clearance (microsomal CLint) in series [1] is 78 µL/min/mg; in series [2], < 6 µL/min/mg; in series [3] it was < 6 µL/min/mg; in series [5], < 6 µL/min/mg. In series [4], 2.63 nM corresponded to half-maximal inhibition (IC50).

`CC(C)(CO)CNC(=O)c1cc2cc(C#N)ccc2n1Cc1cccc(OC(F)(F)F)c1`: the microsomal CLint was 62 µL/min/mg in series [1], 20 µL/min/mg in series [2], 136 µL/min/mg in series [3] and < 6 µL/min/mg in series [5]. In addition, the Ki in series [8] is > 10000 nM; in series [6] it was 0.794 nM. The 50% inhibitory concentration (IC50) in series [4] is 1.82 nM. Moreover, in series [7], the ED50 came out at 3.42 µmol/kg.
